# Activity calls are given as the source filed them. No cut-off for these calls is given here.
# Columns and labels:
# Type in all cases: functional, cell-based
# [1] = system: Calvarial osteoblast; test: Increase in collagen 1 gene expression in rat calvarial osteoblast cells by qPCR analysis
# [2] = system: Calvarial osteoblast; test: Increase in osteocalcin gene expression in rat calvarial osteoblast cells by qPCR analysis
# [3] = system: Calvarial osteoblast; test: Osteogenic activity in rat calvarial osteoblast cells assessed as induction of mineralization by Alizarin red-S staining
# How it was run: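 Calvarial osteoblasts trypsinized at 80% confluence and plated at 2.5×10⁴ cells/well. Treated with compound in differentiation medium (ascorbic acid 50µg/ml, β-glycerophosphate 10mM), with medium changed every alternate day for up to 21 days. Fixed in 4% paraformaldehyde for 15 min, stained 30 min with 40mM Alizarin Red-S (pH 4.5). Dye extracted with 10% acetic acid, heated at 85°C, neutralized with ammonium hydroxide, OD read at 405 nm.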
# [4] = system: Calvarial osteoblast; test: Increase in BMP-2 gene expression in rat calvarial osteoblast cells by qPCR analysis
# [5] = system: Calvarial osteoblast; test: Osteogenic activity in rat calvarial osteoblast cells assessed as induction of cell differentiation by measuring alkaline phosphatase activity using pNPP as substrate by calorimetric analysis; settings: for EC50: Rattus norvegicus, Calvarial osteoblast
# How it was run: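 Primary rat calvarial osteoblasts, trypsinized at about 80% confluence, seeded at 2×10³ cells/well. Treated with compound (100µM, 1µM, 10nM, 100pM, 1pM) or vehicle for 48 h in α-MEM with 10% FBS, 10mM β-glycerophosphate, 50µg/ml ascorbic acid and 1% penicillin/streptomycin. Total ALP measured with p-nitrophenylphosphate substrate, absorbance at 405 nm. Mean±S.D. of three independent experiments.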
# [6] = system: Calvarial osteoblast; test: Increase in RunX2 gene expression in rat calvarial osteoblast cells by qPCR analysis
SMILES,Activity [1],Activity [2],Activity [3],Activity [4],concentration of maximal effect [5],Activity [6],EC50 [5]
COc1cc2oc(=O)cc(-c3ccccc3)c2cc1OC,Active,Active,Active,Active,1 µM,Active,–
C=CC(c1ccccc1)c1cc(O)c(OC)cc1OC (stereo unspecified) [DALBERGIPHENOL],Active,Active,Active,Active,0.01 µM,Active,–
COc1cc2oc(=O)cc(-c3ccccc3)c2cc1O [DALBERGIN],Active,Active,–,Active,1e-06 µM,Active,1.01 nM
COc1cc2c(cc1O)C(c1ccccc1)=CCO2,Active,Active,–,Active,0.01 µM,Active,1700 nM
COC1=CC(=O)c2cc(-c3ccccc3)c3cc(O)c(OC)cc3c2C1=O [LATINONE],Active,Active,–,Active,1 µM,Active,–
COc1cc(OC)c(/C(=C/C=O)c2ccccc2)cc1O,Active,Active,Active,Active,0.0001 µM,Active,6.46 nM

# — ChEMBL document CHEMBL3286365, “Neoflavonoids as potential osteogenic agents from Dalbergia sissoo heartwood” (Bioorg Med Chem Lett, 2014)
